This passage reports Activity and IC50 results from ChEMBL document CHEMBL3124769, “Synthesis and antitumor activities of novel dipeptide derivatives derived from dehydroabietic acid” (Bioorg Med Chem Lett, 2014).

Calls of active or inactive are those of the source. The calls are words filed in the database; no cut-off is given here.

One may read the IC50 as the concentration that gives 50% inhibition. A higher IC50 goes with lower potency.

Experiment [1] has as its system HeLa. Nature of the experiment: Induction of apoptosis in human HeLa cells assessed as necrotic cells at 5 uM after 12 hrs using annexin V/propidium iodide staining by flow cytometry (reference value: 2.1%). The experiment is classed as functional. The method, boiled down: (§1)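 HeLa cells were treated at 5 or 10 µM for 12 h, with untreated cells run alongside for 12 h. Cells were washed in cold PBS and resuspended in binding buffer. They were stained with Annexin V-FITC, then PI, for 20 min in the dark and run on a flow cytometer. Quadrants: Q2 necrotic/late apoptotic, Q3 normal, Q4 early apoptotic. Apoptosis ratio = early + late.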
For orientation: In flow cytometry, cells or beads pass a laser one at a time.

Experiment [2] relates to HeLa. Nature of the experiment: Induction of apoptosis in human HeLa cells after 12 hrs using annexin V/propidium iodide staining by flow cytometry. The experiment is classed as functional, cell-based. The procedure, abridged:
as §1

Experiment [3] relates to HeLa. Nature of the experiment: Induction of apoptosis in human HeLa cells assessed as DNA fragmentation at 10 uM after 12 to 24 hrs by TUNEL assay. Type of experiment: functional, cell-based. The procedure, abridged:
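After 12 and 24 h at 10 µM, HeLa cells (untreated 24 h control) were fixed in 4% paraformaldehyde and permeabilized with 0.1% Triton X-100. Fragmented DNA 3′-ends were labeled with FITC-dUTP using a TUNEL kit. Cells were imaged by fluorescence microscopy at 488 nm excitation and 530 nm emission.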

For experiment [4], the system named is HeLa. Nature of the experiment: Induction of apoptosis in human HeLa cells assessed as release of mitochondrial cytochrome c into cytosol at 5 to 10 uM after 12 hrs by fluorescence microscopic analysis. Type of experiment: functional, cell-based.
Experiment [5] has as its system HeLa. Nature of the experiment: Induction of apoptosis in human HeLa cells assessed as apoptotic ratio at 10 uM after 12 hrs using annexin V/propidium iodide staining by flow cytometry (reference value: 2.3%). Type of experiment: functional. The method, boiled down:
as §1

Experiment [6] relates to HeLa. The experiment in a line: Induction of apoptosis in human HeLa cells assessed as release of ROS at 5 to 10 uM after 12 hrs by fluorescence microscopic analysis. The experiment is classed as functional, cell-based. The method, boiled down:
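HeLa cells were given 5 or 10 µM for 12 h, with an untreated control handled the same way. Intracellular ROS was visualized by fluorescence microscopy using the probe 2,7-dichlorofluorescein diacetate.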

The test system of experiment [7] is HeLa. The experiment in a line: Induction of apoptosis in human HeLa cells assessed as DNA fragmentation at 5 to 15 uM after 24 hrs by agarose gel electrophoresis analysis. The experiment is classed as functional, cell-based. The method, boiled down: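 HeLa cells were exposed for 24 h at 5, 10 or 15 µM alongside untreated cells. Total cellular DNA was extracted and run on agarose gel electrophoresis to look for a nucleosome-sized ladder (~180–200 bp fragments).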

Another experiment relates to HCT-116. Nature of the experiment: Cytotoxicity against human HCT116 cells after 48 hrs by MTT assay. Type of experiment: functional, cell-based. The settings on record: HCT-116, 48 h. The method, boiled down:
(§2)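 Cells from the six lines were plated and left to adhere for 24 h. They were then exposed to compounds at 100 to 0.01 µM for 48 h. After that the medium was replaced with complete medium and viability was read by MTT. IC50 came from the concentration series, and each experiment was done three times.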

Experiment [8] concerns HeLa. The experiment in a line: Induction of apoptosis in human HeLa cells assessed as change in mitochondrial membrane potential at 10 uM after 12 to 24 hrs by JC-1 staining. The experiment is classed as functional, cell-based. The procedure, abridged: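 HeLa cells were exposed at 10 µM for 12 and 24 h, with an untreated 24 h control, then stained with JC-1. Monomers were excited at 514 nm (read 515–545 nm, green) and aggregates at 585 nm (read 570–600 nm, red). Depolarization was taken as a rise in the green/red intensity ratio.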

The test system of experiment [9] is HeLa. Nature of the experiment: Induction of apoptosis in human HeLa cells assessed as apoptotic morphology at 10 uM after 12 to 24 hrs by Hoechst 33258 staining. Type of experiment: functional, cell-based. The method, boiled down:
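HeLa cells on coverslips were treated at 10 µM for 12 and 24 h, with an untreated 24 h control. They were fixed in 4% paraformaldehyde for 10 min, washed in PBS, stained with Hoechst 33258 for 5 min and washed again. Nuclei were viewed under fluorescence at 350 nm excitation and 460 nm emission.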

Experiment [10] deals with HeLa. Nature of the experiment: Induction of apoptosis in human HeLa cells assessed as early apoptotic cells at 10 uM after 12 hrs using annexin V/propidium iodide staining by flow cytometry (reference value: 3.8%). Type of experiment: functional. The procedure, abridged: as §1
A further experiment has as its system SK-OV-3. Nature of the experiment: Cytotoxicity against human SKOV3 cells after 48 hrs by MTT assay. The settings on record: SK-OV-3, 48 h. The experiment is classed as functional, cell-based. The method, boiled down:
as §2
In general terms: Tetrazolium assays rely on reduction of a dye to a coloured formazan, in cell work by metabolically active cells.

Experiment [11] has as its system HeLa. The experiment in a line: Induction of apoptosis in human HeLa cells assessed as early apoptotic cells at 5 uM after 12 hrs using annexin V/propidium iodide staining by flow cytometry (reference value: 3.8%). Type of experiment: functional. The procedure, abridged:
as §1

In experiment [12] the test system is HeLa. Nature of the experiment: Induction of apoptosis in human HeLa cells at 10 uM after 12 to 24 hrs by acridine orange/ethidium bromide staining. The experiment is classed as functional, cell-based. The procedure, abridged: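 HeLa cells were seeded at 5×10⁴ cells/mL on coverslips and fed fresh medium with 10% FBS. They were treated at 10 µM for 12 and 24 h, with an untreated 24 h control. Coverslips were inverted onto AO/EB stain and examined by fluorescence microscopy. Scoring: green = live, green-yellow = early apoptotic, orange = late apoptotic/necrotic.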

Experiment [13] relates to HeLa. The experiment in a line: Induction of apoptosis in human HeLa cells assessed as activation of caspase 3/9 by spectrophotometry analysis. The experiment is classed as functional, cell-based. The settings on record: TDE = time-dependent effect. The procedure, abridged:
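Caspase-3 and caspase-9 activities in treated HeLa cells were measured spectrophotometrically at time points from 3 to 24 h and compared with untreated controls.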

Experiment [14] is described as follows: Cytotoxicity against human Bel7404 cells after 48 hrs by MTT assay. Type of experiment: functional, cell-based. The settings on record: BEL-7404, 48 h. The method, boiled down: as §2
In experiment [15] the test system is HeLa. Nature of the experiment: Cytotoxicity against human HeLa cells after 48 hrs by MTT assay. Type of experiment: functional, cell-based. The procedure, abridged:
as §2

For a further experiment, the system named is HepG2. The experiment in a line: Cytotoxicity against human HepG2 cells after 48 hrs by MTT assay. Type of experiment: functional, cell-based. The settings on record: HepG2, 48 h. The method, boiled down:
as §2

Experiment [16] has as its system HeLa. The experiment in a line: Induction of apoptosis in human HeLa cells assessed as apoptotic ratio at 5 uM after 12 hrs using annexin V/propidium iodide staining by flow cytometry (reference value: 2.3%). The experiment is classed as functional. The method, boiled down: as §1
Experiment [17] has as its system HeLa. Nature of the experiment: Induction of apoptosis in human HeLa cells assessed as necrotic cells at 10 uM after 12 hrs using annexin V/propidium iodide staining by flow cytometry (reference value: 2.1%). The experiment is classed as functional. The method, boiled down:
as §1

Another experiment deals with NCI-H460. The experiment in a line: Cytotoxicity against human NCI-H460 cells after 48 hrs by MTT assay. To be noted: NCI-H460, 48 h. The experiment is classed as functional, cell-based. The method, boiled down: as §2

On to `COc1ccc(NC(=O)[C@@H](Cc2ccccc2)NC(=O)[C@]2(C)CCC[C@]3(C)c4ccc(C(C)C)cc4CC[C@@H]23)cc1`, for which the Activity is 3.2% with HeLa [1]; “Dose-dependent effect” with HeLa [2]; 33.7% in the experiment with HeLa [5]; 19.2% in the experiment with HeLa [10]; 9.4% in the experiment with HeLa [11]; “tde” in the experiment with HeLa [13]. Also, the Activity with HeLa [16] is on record as 12.6%; in the experiment with HeLa [17], 14.5%. Further, the result with HeLa [3], in the experiment with HeLa [4], with HeLa [6], in the experiment on HeLa [7], in the experiment on HeLa [8] and in the experiment on HeLa [9] was Active. Besides, the result with HeLa [12] was Active. Besides, the IC50 with HCT-116 worked out at 15.7 µM; with SK-OV-3, 23.8 µM; in experiment [14], 15.3 µM; in the experiment on HeLa [15], 4.94 µM; with HepG2, 12.4 µM; in the experiment on NCI-H460 it was 17.2 µM.
